Data reported in the EternaBench riboswitch data.

Test system: MS2 coat protein
Test: apparent Kd, MS2 coat protein; higher = weaker binding; RNA-MaP array; FMN 200 µM where present
Outline: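 Designs on Illumina sequencing-chip clusters, transcribed by stalled E. coli RNA polymerase, were exposed to SNAP-549-labelled MS2 coat protein in doubling steps from 0.7 or 1.5 nM up to 3 µM, without and then with constant ligand. The buffer held 100 mM Tris-HCl pH 7.5, 80 mM KCl, 4 mM MgCl2, BSA, DTT, yeast tRNA and Tween-20. Apparent Kd values are medians of filtered per-cluster binding-curve fits to green signal normalised to red-channel RNA signal and control-cluster median Fmax.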

[1] = designed as: ON switch for flavin mononucleotide, no ligand
[2] = ligand present: flavin mononucleotide, designed as: ON switch for flavin mononucleotide
[3] = designed as: OFF switch for flavin mononucleotide, no ligand
[4] = ligand present: flavin mononucleotide, designed as: OFF switch for flavin mononucleotide

Row | Sequence | apparent Kd [1] [nM] | apparent Kd [2] [nM] | apparent Kd [3] [nM] | apparent Kd [4] [nM]
1 | UUUUACUAGUAAGGAUAUACUAGCGAUUAGCUUGUAGAAGGUGCAGUCUUAUGUAUAACAUGUUAACAUGAGGAUCACCCAUGU | 125 | 37.6 | – | –
2 | GUUUCACAUGAGGAUCACCCAUGUGAGGAUAUGGUUUCGCUGGCCGUAGCCAGUGGAACCAGAAGGCGCAUGAU | – | – | 36.5 | 41.3
3 | UUUCCGCGAGGAUAUGCGGGCUGUGCUUUUCAUUUCUUACCACAUGAGGAUCACCCAUGUAGAAGGUGCUUCUU | – | – | 154 | 136
4 | AAAUAAUUGUCAGGAUAUGGCAUGUAGACGAUGCCAGAAGGGACAUGAGGAUCACCCAUGUUGCUCAACACUGGGAGACGUAAG | – | – | 133 | 273
5 | UUAUUUAGUGUGAGGAUAUGCUGGUCGAUAGAUCAGCAGAAGGCACAUGAGGAUCACCCAUGUAAUAUAUUAAA | – | – | 58.9 | 248
6 | CUUUUGUGAGGAUAUCAGUAUUAAAAAAAUAAAAUUACUACUGAGAAGGCACAUGAGGAUCACCCAUGUUCCUC | – | – | 32.7 | 168
7 | GGGCUGUCAGGAUAUAGUUCGAGUUCGGAAAUGAGCUUGAGCUAGAAGGGACAUGAGGAUCACCCAUGUGGCCC | – | – | 31.1 | 34.2
8 | CCCAUGUCAGGAUAUCUAAGAGAGGGCCAGCCCUCUCCUCCGGAGAAGGGACAUGAGGAUCACCCAUGUAAAAC | – | – | 129 | 25.5
9 | CACCGUUACGUAGGAUAUAGUACAUGAGGAUCACCCAUGUAAUAAAUGAGAAUUUCGGAUGUAUGCUAGAAGGACGAAAUCGGC | – | – | 53 | 49.1
10 | GUCGGAAACGACAAAAGUACCGGAGCAGAAGGCAUGUCAUAAGACAUGAGGAUCACCCAUGUGCAUGAGGAUAUGCUCCGGUAC | 5.45 | 4.68 | – | –
11 | CCUCGACGGUAGGAUAUCGUCAAACUAUUGUGAUGAGAAGGACUGACAUGAGGAUCACCCAUGUUAACGUGAUG | – | – | 18 | 26.2
12 | ACGUGGAGUCCGCAACAGAACACACAGGAUAUGAGUGGGCACAUGAGGAUCACCCAUGUUACGGAUCAGAAGGGUGUGCUCAUG | 449 | 56.3 | – | –
13 | CGAUGAGGUGUGAGGAUAUCGUGUUCGAAAGAACGUGAGAAGGCACAUGAGGAUCACCCAUGUCAACCUUGUCG | – | – | 17.3 | 15.6
14 | GUGAACAUGAGGAUCACCCAUGUAGCUCACUGCCAGUGGCUACAGGAUAUAGCACUCCGAAGGUGCUAGAAGGGUGGCCUAGAA | 92.8 | 22.1 | – | –
15 | GAUCAGAUAGGAUAUACAGGCUCGUCUUUAUAUUGAUCCCGACAUGAGGAUCACCCAUGUAGAAGGAUCAGAUC | – | – | 16.4 | 45.7
16 | GGAUAGGACAGAGGAUAUACGUGCUAGAGAUACUAGCAAAAUUUCCUCACAUGAGGAUCACCCAUGUAGAAGGCCGUCCUAUCG | – | – | 6.02 | 19.7
17 | AAUUCGUCAGGAUAUGCAUGUAAUUGUUACAUUUCGCCGUUGCAGAAGGGACAUGAGGAUCACCCAUGUAAGUC | – | – | 32.8 | 34.9
18 | GGUACUCAAAGAGUACCAAUACGUACAUGAGGAUCACCCAUGUAGGAUAUGCUACUCAAAGAGUAGCAGAAGGACAUGUGCCUA | – | – | 12.7 | 31
19 | UGUAUGGACAGAGGAUAUACCGAUAGGAGAUACUAUCGACUAGUCCUCACAUGAGGAUCACCCAUGUAGAAGGCUGUCCAUACU | – | – | 25.2 | 179
20 | AACGUCUUAGGAUAUACACUGGGACUUGCCAUGUGGGCCCUACAUGAGGAUCACCCAUGUAGAAGGAAGACAUG | – | – | 19.6 | 14
21 | UAUUGCGCCGUAAAAUAACACAUGAGGAUCACCCAUGUGACACAGGAUAUGACCAGAUCAGAAAGUCAGAAGGGUGAAAACGGC | 99.6 | 21.6 | – | –
22 | AAGUCAGCAGGAUAUGCGAUGUUGUGCUAGAUAGCGGGACCACAUGAGGAUCACCCAUGUAGAAGGGCUGGCUA | – | – | 34 | 22.5
23 | GAUUGGCGACAAUUACAUGAGGAUCACCCAUGUUGUAGUAUGCAGGAUAUGUGGUAUAUUAUUUAACAGAAGGGCAAUAAUUUU | 69.6 | 85.9 | – | –
24 | GUGUACAGAGGAUAUACUUAUGGAGUCACGAAAGUGGCUUCACAUGAGGAUCACCCAUGUAGAAGGCUGUACAC | – | – | 28.1 | 31.1
25 | CACUGCAAUGUAGGAUAUCGACUGGAAUACAGUCGAGAAGGACAUGAGGAUCACCCAUGUAAUCCUAAUAAUAAAUAAGCAGUG | – | – | 12.4 | 18.4
26 | GGUGCAAUGUAGAAGGCAGAUCUGAUUCAGAUCUGAGGAUAUACAUGAGGAUCACCCAUGUUAUGCACCAGCACGAGAGUGCAA | – | – | 6.57 | 12.6
27 | UGGAACUAGGGAGGAUAUGGGAAGAUACAUGAGGAUCACCCAUGUUUAAGAAUGCCGAGAGGCAACUAGAAGGCCCUAGUACCU | 454 | 20.3 | – | –
28 | GGUUGGCGAGGAUAUACAUGAGGAUCACCCAUGUGGUCCUGAGAUAGAAUAGACCUUUGUAGAAGGCGCGGGUC | – | – | 172 | 136
